Data taken from paper PMC5644278 (Alzheimer's & Dementia : Translational Research & Clinical …, 2016).

How the values were obtained:
[1] = test system: healthy male subjects; experiment: Visual verbal learning test; type: in vivo, human
[2] = Plasma pharmacokinetics after single intranasal dose of Gln-1062; type: in vivo, human; conditions: over the Gln-1062 intranasal dose levels
[3] = test system: healthy male subjects; experiment: Eye movements; type: in vivo, human
[4] = test system: healthy male subjects; experiment: VAS nausea, single dose; type: in vivo, human; conditions: healthy elderly males
[5] = test system: healthy male subjects; experiment: Nasal examination; type: in vivo, human; conditions: Gln-1062 44-mg group
Method in brief: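 Nasal examination at screening, during the study period after one intranasal dose (44 mg; healthy elderly males, 6 active per cohort, double-dummy with oral capsules), and at follow-up about 1 week after dosing.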

[6] = test system: healthy male subjects; experiment: Adaptive tracking; type: in vivo, human
Method in brief: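 Healthy males got one intranasal spray dose in a double-dummy design with oral capsules: 11 mg for young subjects, 22 or 33 mg for elderly subjects, 6 per dose, with age-matched nasal placebo. NeuroCart tests were run twice before dosing, then at 1, 2, 3, 4, 5, 6, 8 and 10 h after, in a quiet room, one subject per session. Analysis was mixed-model ANOVA: treatment, time and treatment×time fixed, subject random, baseline as covariate.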

[7] = test system: healthy male subjects; experiment: Pharmaco-electroencephalography, single dose; type: in vivo, human
[8] = Pharmacokinetics of Gln-1062 in female Wistar rats; type: in vivo
[9] = Gln-1062 5.5 mg vs Placebo, healthy young males
[10] = Gln-1062 11 mg vs Placebo, healthy young males
[11] = Gln-1062 22 mg vs Placebo, healthy elderly males
[12] = Gln-1062 33 mg vs Placebo, healthy elderly males
[13] = Gln-1062 44 mg vs Placebo, healthy elderly males

Q: With COc1ccc2c3c1O[C@H]1C[C@@H](OC(=O)c4ccccc4)C=C[C@@]31CCN(C)C2 [Gln-1062] as the compound, how does the “VVLT: delayed word recall (correct)” value [1, 9] read?
A: Its value is 3.42 (−2.62 to 9.45) P = .2431.

Q: And the “VVLT: immediate word recall trial 1 (Word recall correct 1)” value (from here on “VVLT … (Word recall correct 1)”) [1, 9]?
A: Its value is 3.42 (−0.73 to 7.56) P = .0984.

Q: And the “VVLT: immediate word recall trial 2 (Word recall correct 2)” value (“VVLT … (Word recall correct 2)” for short) [1, 9]?
A: The value was 3.17 (−1.93 to 8.26) P = .2025.

Q: What about the “VVLT: immediate word recall trial 3 (Word recall correct 3)” value (“VVLT … (Word recall correct 3)” for short) [1, 9] of the same compound?
A: Its value is 5.00 (−0.58 to 10.58) P = .0749.

Q: And the “VVLT: word recognition (Delayed word recognition correct)” value (“VVLT: word recognition” for short) [1, 9]?
A: Its value is −0.15 (−8.05 to 7.75) P = .9674.

Q: And the “VVLT: delayed word recall (correct)” value [1, 10]?
A: The value was 3.25 (−2.79 to 9.29) P = .2657.

Q: What about the “VVLT … (Word recall correct 1)” value [1, 10] of the same compound?
A: Its value is 3.92 (−0.23 to 8.06) P = .0621.

Q: What about the “VVLT … (Word recall correct 2)” value [1, 10] of the same compound?
A: The value was 1.83 (−3.26 to 6.93) P = .4510.

Q: What about the “VVLT … (Word recall correct 3)” value [1, 10] of the same compound?
A: Its value is 3.00 (−2.58 to 8.58) P = .2662.

Q: And the “VVLT: word recognition” value [1, 10]?
A: Its value is 1.45 (−6.45 to 9.35) P = .6939.

Q: And the “VVLT: delayed word recall (correct)” value [1, 11]?
A: Its value is −0.33 (−3.58 to 2.91) P = .8354.

Q: And the “VVLT … (Word recall correct 1)” value [1, 11]?
A: Its value is 2.67 (0.17 to 5.16) P = .0367.

Q: And the “VVLT … (Word recall correct 2)” value [1, 11]?
A: The value was 3.50 (0.33 to 6.67) P = .0315.

Q: What about the “VVLT … (Word recall correct 3)” value [1, 11] of the same compound?
A: The value was 0.67 (−3.23 to 4.56) P = .7302.

Q: And the “VVLT: word recognition” value [1, 11]?
A: Its value is 0.87 (−4.09 to 5.82) P = .7231.

Q: What about the “VVLT: delayed word recall (correct)” value [1, 12] of the same compound?
A: The value was −0.00 (−3.63 to 3.63) P = 1.0000.

Q: What about the “VVLT … (Word recall correct 1)” value [1, 12] of the same compound?
A: The value was 1.97 (−0.65 to 4.58) P = .1355.

Q: And the “VVLT … (Word recall correct 2)” value [1, 12]?
A: Its value is 1.77 (−1.56 to 5.09) P = .2880.

Q: What about the “VVLT … (Word recall correct 3)” value [1, 12] of the same compound?
A: Its value is 0.60 (−3.49 to 4.69) P = .7672.

Q: And the “VVLT: word recognition” value [1, 12]?
A: The value was −0.67 (−6.45 to 5.12) P = .8153.

Q: And the “VVLT: delayed word recall (correct)” value [1, 13]?
A: The value was −1.00 (−4.63 to 2.63) P = .5780.

Q: What about the “VVLT … (Word recall correct 1)” value [1, 13] of the same compound?
A: Its value is 2.57 (−0.05 to 5.18) P = .0541.

Q: And the “VVLT … (Word recall correct 2)” value [1, 13]?
A: Its value is 1.77 (−1.56 to 5.09) P = .2880.

Q: What about the “VVLT … (Word recall correct 3)” value [1, 13] of the same compound?
A: The value was 1.00 (−3.09 to 5.09) P = .6222.

Q: What about the “VVLT: word recognition” value [1, 13] of the same compound?
A: Its value is 2.17 (−3.11 to 7.45) P = .4083.

Q: What about the Tmax [2] of the same compound?
A: The Tmax was 15 to 45 min.

Q: What about the half-life [2] of the same compound?
A: The half-life was 66 to 168 min.

Q: And the “Saccadic Inaccuracy” value [3, 9]?
A: The value was −1.56 (−2.77 to −0.35) P = .0157%.

Q: And the “Saccadic Peak Velocity” value [3, 9]?
A: The value was 9.90 (−17.50 to 37.30) P = .4465 deg/sec.

Q: What about the “Saccadic Inaccuracy” value [3, 10] of the same compound?
A: The value was −1.78 (−3.03 to −0.54) P = .0088%.

Q: What about the “Saccadic Peak Velocity” value [3, 10] of the same compound?
A: Its value is 8.32 (−18.32 to 34.95) P = .5097 deg/sec.

Q: And the “Saccadic Inaccuracy” value [3, 11]?
A: Its value is 0.24 (−1.01 to 1.48) P = .7005%.

Q: What about the “Saccadic Peak Velocity” value [3, 11] of the same compound?
A: Its value is 26.92 (4.11 to 49.73) P = .0223 deg/sec.

Q: And the “Saccadic Inaccuracy” value [3, 12]?
A: The value was 0.08 (−1.14 to 1.30) P = .8970%.

Q: What about the “Saccadic Peak Velocity” value [3, 12] of the same compound?
A: The value was 0.92 (−21.84 to 23.68) P = .9349 deg/sec.

Q: And the “Saccadic Inaccuracy” value [3, 13]?
A: The value was −0.22 (−1.57 to 1.12) P = .7363%.

Q: And the “Saccadic Peak Velocity” value [3, 13]?
A: Its value is 19.19 (−5.54 to 43.92) P = .1242 deg/sec.

Q: What about the “peak of nausea (VAS nausea), time after administration” value [4] of the same compound?
A: Its value is 4 h.

Q: What about the “subjects with dry white plaques in the nostrils” value [5] of the same compound?
A: Its value is “three”.

Q: What about the Adaptive tracking [6, 9] of the same compound?
A: Its Adaptive tracking is 1.96 (−0.88 to 4.80) P = .1581%.

Q: And the Adaptive tracking [6, 10]?
A: Its Adaptive tracking is 3.47 (0.52 to 6.42) P = .0247%.

Q: What about the Adaptive tracking [6, 11] of the same compound?
A: Its Adaptive tracking is 0.64 (−1.06 to 2.35) P = .4474%.

Q: What about the Adaptive tracking [6, 12] of the same compound?
A: Its Adaptive tracking is 1.79 (0.07 to 3.52) P = .0424%.

Q: What about the Adaptive tracking [6, 13] of the same compound?
A: Its Adaptive tracking is 0.74 (−0.99 to 2.48) P = .3887%.

Q: What about the “EEG Alpha Fz-Cz (uV)” value [7, 9] of the same compound?
A: Its value is −13.2% (−30.5% to 8.5%) P = .1914.

Q: What about the “EEG Alpha Pz-Oz (uV)” value [7, 9] of the same compound?
A: The value was −8.9% (−23.8% to 8.9%) P = .2782.

Q: And the “EEG Alpha Fz-Cz (uV)” value [7, 10]?
A: The value was −0.8% (−19.5% to 22.1%) P = .9310.

Q: And the “EEG Alpha Pz-Oz (uV)” value [7, 10]?
A: The value was −13.1% (−27.2% to 3.7%) P = .1086.

Q: And the “EEG Alpha Fz-Cz (uV)” value [7, 11]?
A: The value was 7.8% (−7.0% to 25.1%) P = .3088.

Q: What about the “EEG Alpha Pz-Oz (uV)” value [7, 11] of the same compound?
A: The value was 13.8% (−5.4% to 36.9%) P = .1633.

Q: And the “EEG Alpha Fz-Cz (uV)” value [7, 12]?
A: The value was 21.5% (4.8% to 40.8%) P = .0116.

Q: What about the “EEG Alpha Pz-Oz (uV)” value [7, 12] of the same compound?
A: Its value is 19.7% (−0.2% to 43.6%) P = .0530.

Q: And the “EEG Alpha Fz-Cz (uV)” value [7, 13]?
A: The value was −10.1% (−24.2% to 6.6%) P = .2121.

Q: And the “EEG Alpha Pz-Oz (uV)” value [7, 13]?
A: Its value is 2.1% (−16.3% to 24.5%) P = .8306.

Q: And the “Brain-to-blood ratio (AUClast brain / AUClast blood)” value ([8]; 5.0 mg/kg Gln-1062 IN)?
A: Its value is 8.1.

Q: What about the “Brain-to-blood ratio (AUClast brain / AUClast blood)” value ([8]; 5.0 mg/kg Gln-1062 IV) of the same compound?
A: The value was 18.40.

Q: What about the “Brain-to-blood ratio (AUClast brain / AUClast blood)” value ([8]; 20.0 mg/kg Gln-1062 IN) of the same compound?
A: The value was 10.2.

Q: What about the AUClast ([8]; blood, 5.0 mg/kg Gln-1062 IV) of the same compound?
A: Its AUClast is 528 ng·h/mL.

Q: And the Cmax ([8]; blood, 5.0 mg/kg Gln-1062 IV)?
A: The Cmax was 650 ng/mL.
